The record followed here is ChEMBL document CHEMBL2177013, “Synthesis and biological evaluation of tylophorine-derived dibenzoquinolines as orally active agents: exploration of the role of tylophorine e ring on biological activity” (J Med Chem, 2012).

SMILES strings stand for the structures. Active and inactive are the calls of the source. The calls are words filed in the database; no cut-off is given here.

Data set [1] in a line: Oral bioavailability in Sprague-Dawley rat at 3 mg/kg by HPLC-MS method. It is filed as ADME, organism-based. The conditions noted are these: in vivo. An outline of the steps:
(§1)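 Male rats (330−380 g, 9−10 weeks), jugular vein cannula implanted 1 day before, fasted. 3 mg/kg given iv or orally (n = 3) in DMA/PEG400 30/70 v/v. Blood (150 μL) drawn at 0, 2, 5 (iv only), 15, 30 min and 1, 2, 4, 6, 8, 12, 24 h; plasma analysed by HPLC-MS; noncompartmental analysis.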

The nature of data set [2]: Cmax in Sprague-Dawley rat at 3 mg/kg, po by HPLC-MS method. Particulars: in vivo. It is filed as ADME, organism-based. On the set-up: dose 3 mg/kg, route oral. An outline of the steps:
as §1

The nature of data set [3]: Volume of distribution at steady state in Sprague-Dawley rat at 3 mg/kg, iv by HPLC-MS method. In kind it is ADME, organism-based. The arrangement: dose 3 mg/kg, route intravenous. The conditions noted are these: in vivo, read-out: Vdss. In a few lines: as §1
Data set [4] can be described thus: Clearance in Sprague-Dawley rat at 3 mg/kg, iv by HPLC-MS method. In kind it is ADME, organism-based. On the set-up: dose 3 mg/kg, route intravenous. Particulars: in vivo. An outline of the steps:
as §1

Data set [5] can be described thus: Apparent elimination half life in Sprague-Dawley rat at 3 mg/kg, iv by HPLC-MS method. The conditions noted are these: in vivo, read-out: betat1/2(app) (converted). On the set-up: dose 3 mg/kg, route intravenous. In kind it is ADME, organism-based. In a few lines: as §1
A further data set deals with A549. The experiment in a line: Induction of c-Jun protein accumulation in human A549 cells incubated for 24 hrs by Western blotting. It is filed as functional, cell-based. A general note: Immunoblotting shows a protein as a band on a membrane.
For data set [6], the system named is MCF7. The experiment in a line: Induction of c-Jun protein accumulation in human MCF7 cells incubated for 24 hrs by Western blotting. In kind it is functional, cell-based.
For data set [7], the system named is MCF7. The data set is described as follows: Down regulation of cyclin A2 expression in human MCF7 cells incubated for 24 hrs by Western blotting. In kind it is functional, cell-based.
The subject of a further data set is RAW264.7. The data set is described as follows: Antiinflammatory activity in mouse RAW264.7 cells assessed as inhibition of LPS-induced nitric oxide production incubated for 18 hrs by nitrate/nitrite assay. It is filed as functional, cell-based. Particulars: RAW264.7, 18 h. In a few lines:
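RAW264.7 seeded 65000 cells/well, cultured 24 h, then medium replaced with complete medium containing IFNγ (20 ng/mL)/LPS (5 μg/mL) plus compound at various concentrations for 18 h; nitric oxide measured by Nitrate/Nitrite kit. EC50 as mean of at least three experiments, each in duplicate.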

The nature of data set [8]: Growth inhibition of human HONE1 cells. In kind it is functional. An outline of the steps:
(§2)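 Cells seeded per well: NUGC-3 4500, HONE-1 6000, MCF-7 6500, NCI-H460 2500, HepG2 10000, A549 5000; A549 grown in RPMI 1640 with 2 g/L NaHCO₃, 2 mM L-glutamine and 10% FBS. GI₅₀ = concentration giving 50% growth inhibition, mean of at least three experiments each in duplicate. Paclitaxel served as positive control.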

A further data set relates to NCI-H460. The experiment in a line: Growth inhibition of human NCI-H460 cells. In kind it is functional. An outline of the steps: as §2
The subject of a further data set is HepG2. The experiment in a line: Growth inhibition of human HepG2 cells. It is filed as functional. In a few lines:
as §2

The test system of data set [9] is Rattus norvegicus. The data set is described as follows: Antiinflammatory activity against Sprague-Dawley rat assessed as reduction in carrageenan-induced hind paw edema at 5 mg/kg, ip. In kind it is functional. On the set-up: scale not given: the % may be the effect or the level left. The conditions noted are these: route intraperitoneal. In a few lines:
(§3)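 Female Sprague−Dawley rats (193−214 g, 8−9 weeks, n = 5) dosed ip 1 h before subplantar injection of 100 μL 1% carrageenan in saline into the left hind paw. Vehicle group received DMSO (100 μL); indomethacin served as positive control. Inhibition of 30% or more counted as significant.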

For data set [10], the system named is Rattus norvegicus. The experiment in a line: Antiinflammatory activity against Sprague-Dawley rat assessed as reduction in carrageenan-induced hind paw edema at 3 mg/kg, ip. It is filed as functional. On the set-up: scale not given: the % may be the effect or the level left. Particulars: route intraperitoneal. In a few lines:
as §3
(In general: The carrageenan paw model is a standard test of acute inflammation.)

What is called bioavailability is dose-corrected exposure relative to a reference, in per cent. By Cmax is commonly meant the peak of the concentration-time curve. For orientation: clearance means a measure of how efficiently the substance is removed, as volume per time. One may read the EC50 as the concentration giving half of the maximal effect. One may read the GI50 as the concentration giving 50% growth inhibition. `CCN1Cc2c(c3ccc(OC)cc3c3cc(OC)c(OC)cc23)C(O)C1` (centres undefined): the bioavailability in [1] stood at 63.5%. The concentration in [2] peaked (Cmax) at 0.0724 µg/mL. Besides, in data set [3], the Vd is 2.7 L/kg. The clearance in data set [4] came to 3.11 L/h/kg. Besides, the half-life in data set [5] is 48 min. Also, the outcome in the data set with A549, with MCF7 [6] and with MCF7 [7] was Active. Besides, the half-maximal effective concentration (EC50) in the data set on RAW264.7 was found to be 0.07 µM. Besides, the 50% growth inhibitory concentration (GI50) amounted to 0.06 µM in data set [8], 0.02 µM in the data set with NCI-H460 and 0.04 µM in the data set with HepG2. Moreover, the Activity with Rattus norvegicus [9] and in the data set on Rattus norvegicus [10] was over 60% in each case.
